# Experimental data: ChEMBL document CHEMBL3271979, “Inhibition of solid tumors by nitrosoureas. 1. Lewis lung carcinoma” (1977)
# Active and inactive are the calls of the source. The rule behind the calls is not given here.
# How the values were obtained:
# [1] = Antitumor activity against mouse early Lewis lung carcinoma allografted in BDF1 mouse assessed as increase in host life span at 67 mg/kg, ip administered as single dose on 1 or 2 days post-tumor implantation; type: functional; settings: route intraperitoneal
# Method in brief: (§1)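 BDF1 mice (C57Blk/6 × DBA/2) implanted sc by trocar with ~40 mg Lewis lung tumor fragments from bacteriologically sterile donor tumors. Single ip dose on day 1 or 2, as a solution or suspension in water (CMC or gum acacia) or saline (HPC or Tween 80). Read-out is […]. Same-dose toxicity controls were run in nontumor-bearing mice.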
# [2] = Ratio of ED50 for antitumor activity against mouse L1210 cells allografted in ip dosed mouse to LD10 for mouse
# [3] = Antitumor activity against mouse early Lewis lung carcinoma allografted in BDF1 mouse assessed as increase in host life span at 152 mg/kg, ip administered as single dose on 1 or 2 days post-tumor implantation; type: functional; settings: route intraperitoneal; method in brief: as §1
# [4] = Antitumor activity against mouse early Lewis lung carcinoma allografted in BDF1 mouse assessed as time delay in tumor growth at 67 mg/kg, ip administered as single dose on 1 or 2 days post-tumor implantation; type: functional; settings: route intraperitoneal
# Method in brief: (§2)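 BDF1 mice (C57Blk/6 × DBA/2) implanted sc by trocar with ~40 mg Lewis lung tumor fragments from bacteriologically sterile donors. A single ip dose was given on day 1 or 2, as a solution or suspension in water or saline with suspending agent, at ≤0.5 ml. Tumors were measured by caliper at least twice weekly, with weight = ab²/2. Delay was taken as the days for the tumor to reach 1 g.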
# Mus musculus [5] = experiment: Antitumor activity against mouse advanced Lewis lung carcinoma allografted in ip dosed BDF1 mouse assessed as disease cure administered as single dose on day 6 or 7 post-tumor implantation; type: functional, organism-based
# Method in brief: (§3)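 BDF1 mice (C57Blk/6 × DBA/2) implanted sc by trocar with Lewis lung tumor fragments of about 40 mg, taken only from bacteriologically sterile donor tumors. Mice bearing tumors of about 400 mg (day 6-7) were selected. Each received a single ip dose on day 7, at or below the LD10 in normal mice. Groups were of 10 mice. Tumor weight was taken from calipers as w = ab²/2, measured at least twice weekly. Matched non-tumor mice served as toxicity controls.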
# [6] = Antitumor activity against mouse advanced Lewis lung carcinoma allografted in BDF1 mouse assessed as increase in host life span at 171 mg/kg, ip administered as single dose on 7th day post-tumor implantation; type: functional; settings: route intraperitoneal
# Method in brief: (§4)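 BDF1 mice (C57Blk/6 × DBA/2) implanted sc by trocar with about 40 mg Lewis lung tumor fragments from bacteriologically sterile donors. Advanced-disease groups held tumors of about 400 mg by day 6-7, sized by caliper (w = ab²/2). Single ip injection on day 7, in water or saline vehicle, at or below the LD10 in normal mice. Tumors measured at least twice weekly.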
# [7] = Antitumor activity against mouse early Lewis lung carcinoma allografted in ip dosed BDF1 mouse assessed as disease cure administered as single dose on 1 or 2 days post-tumor implantation measured for 80 days post-drug treatment; type: functional
# Method in brief: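 BDF1 mice implanted sc by trocar with ~40 mg Lewis lung fragments from sterile donor tumors. A single ip dose was given on day 1 or 2 after implant, in water or saline vehicle. Cures were scored in animals observed for at least 80 days after treatment. Drug-toxicity controls were matched non-tumor-bearing mice monitored for body weight and deaths.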
# [8] = Antitumor activity against mouse early Lewis lung carcinoma allografted in BDF1 mouse assessed as time delay in tumor growth at 152 mg/kg, ip administered as single dose on 1 or 2 days post-tumor implantation; type: functional; settings: route intraperitoneal; method in brief: as §2
# Mus musculus [9] = experiment: Antitumor activity against mouse advanced Lewis lung carcinoma allografted in BDF1 mouse assessed as disease cure at 22 mg/kg, ip administered as single dose on 7th day post-tumor implantation measured for 80 days post-drug treatment; type: functional, organism-based; set-up: dose 22 mg/kg; method in brief: as §3
# [10] = Antitumor activity against mouse early Lewis lung carcinoma allografted in BDF1 mouse assessed as increase in host life span at 10 mg/kg, ip administered as single dose on 1 or 2 days post-tumor implantation; type: functional; settings: route intraperitoneal
# Method in brief: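 Early disease: BDF1 mice carrying sc trocar implants of about 40 mg Lewis lung fragments. One ip dose given on day 1 or 2 after implant, in distilled water or saline, at ≤0.5 ml. Endpoints were % increase in life-span of dying animals and delay in days for the primary tumor to reach 1 g. Untreated controls served as reference.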
# [11] = Antitumor activity against mouse early Lewis lung carcinoma allografted in BDF1 mouse assessed as time delay in tumor growth at 10 mg/kg, ip administered as single dose on 1 or 2 days post-tumor implantation; type: functional; settings: route intraperitoneal
# Method in brief: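 Sc trocar implants of about 40 mg Lewis lung fragments in BDF1 mice. A single ip injection was given on day 1 or 2, in water or physiological saline, at ≤0.5 ml. Tumor size came from caliper length and width as w = ab²/2, measured at least twice weekly. Growth delay is the extra days taken to reach 1 g, compared with untreated controls.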
# [12] = Antitumor activity against mouse advanced Lewis lung carcinoma allografted in BDF1 mouse assessed as increase in host life span at 22 mg/kg, ip administered as single dose on 7th day post-tumor implantation; type: functional; settings: route intraperitoneal; method in brief: as §4
# Mus musculus [13] = experiment: Antitumor activity against mouse advanced Lewis lung carcinoma allografted in ip dosed BDF1 mouse assessed as complete regression of established tumor administered as single dose on day 6 or 7 post-tumor implantation; type: functional, organism-based; method in brief: as §3
# [14] = Antitumor activity against mouse early Lewis lung carcinoma allografted in BDF1 mouse assessed as time delay in tumor growth at 15 mg/kg, ip administered as single dose on 1 or 2 days post-tumor implantation; type: functional; settings: route intraperitoneal; method in brief: as §2
# [15] = Antitumor activity against mouse early Lewis lung carcinoma allografted in BDF1 mouse assessed as increase in host life span at 15 mg/kg, ip administered as single dose on 1 or 2 days post-tumor implantation; type: functional; settings: route intraperitoneal; method in brief: as §1
# [16] = Antitumor activity against mouse advanced Lewis lung carcinoma allografted in BDF1 mouse assessed as increase in host life span at 44 mg/kg, ip administered as single dose on 7th day post-tumor implantation; type: functional; settings: route intraperitoneal; method in brief: as §4
# [17] = Antitumor activity against mouse early Lewis lung carcinoma allografted in BDF1 mouse assessed as time delay in tumor growth at 99 mg/kg, ip administered as single dose on 1 or 2 days post-tumor implantation; type: functional; settings: route intraperitoneal; method in brief: as §2
# [18] = Antitumor activity against mouse early Lewis lung carcinoma allografted in BDF1 mouse assessed as increase in host life span at 99 mg/kg, ip administered as single dose on 1 or 2 days post-tumor implantation; type: functional; settings: route intraperitoneal; method in brief: as §1
# [19] = Antitumor activity against mouse early Lewis lung carcinoma allografted in BDF1 mouse assessed as increase in host life span at 148 mg/kg, ip administered as single dose on 1 or 2 days post-tumor implantation; type: functional; settings: route intraperitoneal; method in brief: as §1
# [20] = Antitumor activity against mouse early Lewis lung carcinoma allografted in BDF1 mouse assessed as time delay in tumor growth at 148 mg/kg, ip administered as single dose on 1 or 2 days post-tumor implantation; type: functional; settings: route intraperitoneal; method in brief: as §2
# Mus musculus [21] = experiment: Antitumor activity against mouse advanced Lewis lung carcinoma allografted in BDF1 mouse assessed as disease cure at 44 mg/kg, ip administered as single dose on 7th day post-tumor implantation measured for 80 days post-drug treatment; type: functional, organism-based; set-up: dose 44 mg/kg; method in brief: as §3
compound,measurement,setting,value
O=NN(CCCl)C(=O)N[C@H]1CC[C@H](NC(=O)N(CCCl)N=O)CC1,ILS at 67 mg/kg,[1],34%
same,Ratio,[2],0.3
same,ILS at 152 mg/kg,[3],41%
same,Time,[4],2 days
same,Activity,Mus musculus [5],Active
same,ILS at 171 mg/kg,[6],146%
same,Activity,[7],10%
same,Time,[8],4 days
O=NN(CCCl)C(=O)NC1CSCSC1,Activity,Mus musculus [9],inactive
same,ILS at 10 mg/kg,[10],24%
same,Ratio,[2],0.3
same,Time,[11],3.5 days
same,Activity,Mus musculus [5],inactive
same,Activity,[7],10%
same,ILS at 22 mg/kg,[12],36%
same,inhibition,Mus musculus [13],Active
same,Time,[14],4.5 days
same,ILS at 15 mg/kg,[15],42%
C[C@H]1CC[C@H](NC(=O)N(CCF)N=O)CC1,Ratio,[2],0.6
same,ILS at 44 mg/kg,[16],94%
same,Time,[17],2.6 days
same,Activity,Mus musculus [5],inactive
same,Activity,[7],10%
same,ILS at 99 mg/kg,[18],34%
same,ILS at 148 mg/kg,[19],0%
same,inhibition,Mus musculus [13],Active
same,Time,[20],1.4 days
same,Activity,Mus musculus [21],inactive
